Assay outcomes deposited in PubChem BioAssay by several laboratories.
S1P1 ag-PAM = activates or potentiates agonism at human S1P1 receptor; S1P1 CRE-bla cells, forskolin, beta-lactamase FRET, potentiator mode; S1P1 agonist co-added at EC20, 2 nM; 100% = saturating reference agonist, 0% = basal; P21453; activation, % at 9.5 µM; AID 449; 56,000 tested, 0.57% active;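 active = activation above a cutoff set at the mean activation of all tested compounds plus 3 SD, cut at about 54% in these data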;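 note: forskolin at 4 µM as EC80 and the EC20 agonist is SEW2871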
S1P3 agonist = S1P3 (human) receptor agonism; S1P3 NFAT-BLA reporter cells, FRET ratio; relative to 1 µM S1P, basal subtracted; activation, % at 4.5 µM; 60,000 tested, 0.1% active;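 active = activation above the screen-wide mean plus 3 SD, cut at about 4.5% in these data, passing the limit was not always enough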
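Assay system: stable CHO line with human S1P3, Gα16, NFAT-BLA reporter; Detection: FRET β-lactamase substrate fluorescence, excitation 405 nm, 460/535 nm emission ratio, background-subtracted; Read-out: percent activation versus median 1 µM S1P response, basal-subtracted, per plate; Incubation: cells plated overnight, compound 4 h 37 °C, substrate 2 h RT.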
M1 ag = agonists of M1 muscarinic receptor. CHO-M1 cells, Fluo-4 calcium fluorescence, agonist mode; hits give high values. B-score at 10 µM. 64,000 tested, 3% active. AID 626;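 active = fluorescence rise, raw or as B-score row- and column-corrected plate score, outside the 99.7% band of its plate's samples, either direction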
M1 antag = antagonists of rat M1 muscarinic receptor | B-score at 10 µM | CHO-M1 cells, Fluo-4 calcium, ACh EC80 antagonist mode; hits give low values | P08482 | 64,000 tested, 3.4% active;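 active = calcium fluorescence response, raw or row-and-column corrected B-score, differing from the plate sample mean either way at a set confidence level, mostly lower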
Target sequence (P08482 whole entry, looked up): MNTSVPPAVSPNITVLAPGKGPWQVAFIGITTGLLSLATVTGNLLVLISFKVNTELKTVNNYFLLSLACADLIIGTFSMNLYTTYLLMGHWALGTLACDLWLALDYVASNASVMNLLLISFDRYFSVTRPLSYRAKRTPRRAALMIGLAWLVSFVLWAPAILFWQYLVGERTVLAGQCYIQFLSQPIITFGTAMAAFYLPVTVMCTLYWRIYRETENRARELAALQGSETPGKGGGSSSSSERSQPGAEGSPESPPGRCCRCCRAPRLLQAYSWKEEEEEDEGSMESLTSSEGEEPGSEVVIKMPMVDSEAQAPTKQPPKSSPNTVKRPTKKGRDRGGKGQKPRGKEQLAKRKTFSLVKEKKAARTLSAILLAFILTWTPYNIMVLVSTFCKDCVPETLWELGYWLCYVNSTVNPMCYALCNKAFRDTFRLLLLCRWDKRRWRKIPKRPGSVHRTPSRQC
TNAP act mid DEA = activates human TNAP at intermediate phosphate acceptor concentration; purified TNAP, CDP-star luminescence, 100 mM DEA, 30 min; hits give high values; scale: 0 levamisole-inhibited, 1 vehicle-only enzyme; activation factor at 20 µM; 64,000 tested, under 10 active;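 active = activation factor of at least 2 at 20 µM, relative to controls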
D1 mod = D1 dopamine receptor (human) allosteric modulation. P21728. HEK293 D1, CRE-luciferase, dopamine EC30 potentiation; actives deviate in either direction. B-score at 10 µM. 58,000 tested, 5.9% active;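 active = luminescence count or its row- and column-corrected plate score outside the 99.7% band of the plate's sample wells, on either side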
M1 antag confirm = confirmation of rat M1 muscarinic receptor antagonists | 1,700 tested, 43% active | CHO-M1 cells, Fluo-4 calcium, ACh EC80 antagonism; hits give low values | calcium response (max-min fluorescence) at 10 µM | shares compounds with M1 antag | AID 677;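 active = calcium response below the same-plate mean of wells given acetylcholine alone at its 80%-effect dose, minus 3 SD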
mGluR4 antag = selectivity test for M1 antagonists: human mGluR4 receptor. CHO-mGluR4 calcium flux, Fluo-4 fluorescence, glutamate EC80; hits give low values. shares compounds with M1 antag. 1,700 tested, 0.9% active. fluorescence response (max-min) at 10 µM;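 active = fluorescence response below the plate's average for near-maximal glutamate wells, less 3 SD of those wells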;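 note: raw unnormalized fluorescence span taken in the window right after glutamate addition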
A number is an active result; . = inactive; / = not tested or not shown. The list is not random: actives were taken first. Their share in the collection is about 11%.

SMILES	S1P1 ag-PAM	S1P3 agonist	M1 ag	M1 antag	TNAP act mid DEA	D1 mod	M1 antag confirm	mGluR4 antag
O=c1c(CN2CCN(Cc3ccccc3)CC2)coc2ccc(Cl)cc12	.	.	.	-4.22	.	.	365	.
COC(=O)C(C)Sc1nc2c(c(=O)n(C)c(=O)n2C)n1CCC(C)C (stereo not given)	.	.	.	.	.	/	/	/
CCOC(=O)C1CCN(Cc2ccc(O)c(OC)c2)CC1	.	.	.	.	.	.	/	/
COc1cc(C(=S)N2CCCC2)cc(Cl)c1O	.	.	.	-2	.	/	.	.
O=C(NC1CCCC1)C(c1cccs1)N(CC1CCCO1)C(=O)Cc1cccs1 (stereo not given)	.	.	/	/	.	/	/	/
O=C(NC1CCCCC1)C(c1ccccc1)N1CCCC1 (stereo not given)	/	/	.	-13.2	.	.	121	.
COc1ccc2c(c1)c(=O)cc(C)n2CC(=O)NCc1ccco1	.	.	.	.	.	.	/	/
COC(=O)C1C(=O)c2c([nH]c(C(=O)OCCOC(C)C)c2C)CC1C (stereo not given)	/	/	.	-2.91	.	.	.	.
CCOC(=O)N1CCC(NS(=O)(=O)c2ccc3c(c2)oc(=O)n3C)CC1	.	.	.	.	.	.	/	/
CCCOc1ccc2oc(=O)c3c(c2c1)CCCN3C(=O)CN1CCCC(C(=O)OCC)C1 (stereo not given)	.	.	.	-4.88	.	.	440	.
CC1=C(C#N)C(=O)NC(C)(C)C1	.	.	.	.	.	.	/	/
Nc1c(-c2ccc(Cl)cc2)nnn1-c1ccccc1	/	/	.	-3.2	.	.	.	.
O=C(CN1CCCC1)N1CCCc2c1c(=O)oc1ccc(OCc3ccccc3)cc21	.	.	.	-2.46	.	.	384	.
CCN1CCCC1CNC(=O)C1c2cc(OC)c(OC)cc2C(=O)N(C)C1c1cccnc1 (stereo not given)	/	/	.	.	.	/	/	/
CCOC(=O)C1CCCN(Cc2cc(Br)ccc2OC)C1 (stereo not given)	.	.	/	/	.	.	/	/
CCn1c(N)c(C(=O)NCCCOC)sc1=S	.	.	.	.	.	.	/	/
CCOc1cc(S(=O)(=O)n2nc(C)cc2C)ccc1F	.	.	.	-5.2	.	/	.	.
COc1ccc(C(=O)N2CCC(C(=O)Nc3ccccc3OC)CC2)cc1	.	.	.	-5	.	.	.	.
COc1ccccc1C(=O)Nc1c2c(nn1-c1cccc(C)c1C)CS(=O)C2 (stereo not given)	.	.	.	.	.	.	/	/
CN(CC(=O)N1CCCc2c1c(=O)oc1ccc(O)cc21)Cc1ccccc1	.	.	.	-6.46	.	.	467	.
CC(C)c1ccc(NC(=O)N2CCC(c3nc4ccccc4o3)CC2)cc1	.	.	.	.	.	.	/	/
CCn1c(C(=O)NCCCN2CCc3ccccc3C2)cc2sccc21	.	.	.	-3.6	.	/	492	.
CCCCOc1ccc(NC2=NC3(CCCCC3)N=C(N)N2)cc1	.	.	.	-2.3	/	.	.	.
OC(CCN1CCCCC1)(c1ccccc1)c1ccccc1	.	.	.	-12.3	.	.	22.6	.
Cc1cccc(Nc2nc(N)nc(CN3CCN(Cc4ccc5c(c4)OCO5)CC3)n2)c1	.	.	/	/	.	.	/	/
CCN1CCN(CCCNC(=O)c2cc3sccc3n2CC)CC1	.	.	.	-1.6	.	.	.	.
CCOC(=O)N1CCC(NS(=O)(=O)c2ccc3c(c2)C(C)(C)C(=O)N3C)CC1	.	.	.	-17	.	.	.	.
COc1ccc2c(CC(=O)NCc3ccc4c(c3)OCO4)coc2c1	.	.	.	.	.	.	/	/
COc1ccc(N2C(=O)C3CCCN3C2c2cc(OC)c(OC)c(OC)c2)cc1 (stereo not given)	.	.	.	-2.11	.	.	.	.
Cn1c(=O)[nH]c(=O)c2c1nc(N1CCN(c3cccc(Cl)c3)CC1)n2CCCc1ccccc1	.	.	.	.	.	.	/	/
